In ChEMBL document CHEMBL1130162, “Structure-activity relationships of cysteine-lacking pentapeptide derivatives that inhibit ras farnesyltransferase” (J Med Chem, 1997):

What was measured:
[1] = biological target: T1, Protein farnesyltransferase (Rattus norvegicus, UniProt Q02293+Q04631); assay: Inhibition of rat brain farnesyltransferase in 30 mM potassium phosphate buffer
Summary of the method: (§1)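 40-fold purified rat brain FTase at pH 7.4 with 1.2 mM MgCl2, leupeptin, pepstatin and PMSF. Substrates: [1-3H]farnesyl pyrophosphate (0.12 μM final) and biotinyl-aminoheptanoyl-TKCVIM peptide (0.1 μM final). Compounds were serially diluted from DMSO and incubated 30 min at 37 °C. Stopped with streptavidin beads in acidic Mg acetate/BSA and scintillation counted.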

[2] = biological target: T1, Protein farnesyltransferase; assay: Inhibition of rat brain farnesyltransferase in 50 mM HEPES buffer; summary of the method: as §1
[3] = biological target: T1, Protein farnesyltransferase; assay: Inhibition of rat brain farnesyltransferase in 5 mM potassium phosphate and 50 mM HEPES buffer; summary of the method: as §1
[4] = biological target: T1, Protein farnesyltransferase; assay: Inhibitory concentration against rat brain farnesyltransferase
Summary of the method: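 Rat brain FTase (40-fold purified), pH 7.4, in 30 mM potassium phosphate, 5 mM phosphate plus 50 mM Hepes, or 50 mM Hepes. Buffer also held 7 mM DTT, 1.2 mM MgCl2 and protease inhibitors. Final substrates were 0.12 μM [1-3H]FPP and 0.1 μM biotinyl-aminoheptanoyl-TKCVIM, with inhibitor varied from DMSO stock. Reaction ran 30 min at 37 °C, was stopped with streptavidin beads, and was counted by scintillation proximity. Generally n = 2.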

[5] = biological target: Protein farnesyltransferase (Homo sapiens, UniProt P49354+P49356); assay: Inhibition of human farnesyltransferase; assay type: protein-complex assay
[6] = biological target: geranylgeranyltransferase type-I (Rattus norvegicus, UniProt P53610+Q04631); assay: Inhibition of rat brain Geranylgeranyl transferase type I; settings: in the assay text read “rat” for “rat brain”
Summary of the method: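 Rat GGTase-I expressed in Sf9 cells, assayed like the FTase test. Substrates were geranylgeranyl pyrophosphate and biotinyl-aminoheptanoyl-Thr-Lys-Cys-Val-Ile-Leu, with inhibitor varied from DMSO stock. Incubation at 37 °C. Streptavidin bead capture with radioactivity count as the read-out.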

Compound | IC50 [1] [nM] | IC50 [2] [nM] | IC50 [3] [nM] | IC50 [4] [nM] | also measured
CCOP(=O)(Cc1ccc(CC(NC(=O)[C@@H](Cc2cnc[nH]2)NC(=O)OCc2ccccc2)C(=O)N[C@H](COCc2ccccc2)C(=O)N[C@H](Cc2c[nH]c3ccccc23)C(=O)N[C@@H](C)C(N)=O)cc1)OCC (stereo partly specified) | 25 | 75 | 49 |  | 
C[C@H](NC(=O)[C@@H](Cc1c[nH]c2ccccc12)NC(=O)[C@@H](COCc1ccccc1)NC(=O)[C@@H](Cc1ccc(OP(=O)(O)O)cc1)NC(=O)[C@@H](Cc1c[nH]cn1)NC(=O)OCc1ccccc1)C(N)=O | 13 | 6 | 9 |  | 
C[C@@H](NC(=O)[C@H](Cc1c[nH]c2ccccc12)NC(=O)[C@H](COCc1ccccc1)NC(=O)[C@H](Cc1ccc(OCc2ccccc2)cc1)NC(=O)[C@H](Cc1c[nH]cn1)NC(=O)OCc1ccccc1)C(N)=O (single isomer, unassigned) | 20 | 1600 | 76 | 20 | IC50 [5]: 10 nM; IC50 [6]: 1250 nM
C[C@H](NC(=O)[C@@H](Cc1c[nH]c2ccccc12)NC(=O)[C@@H](COCc1ccccc1)NC(=O)C(Cc1ccc(CP(=O)(O)O)cc1)NC(=O)[C@@H](Cc1cnc[nH]1)NC(=O)OCc1ccccc1)C(N)=O (stereo partly specified) | 200 | 190 | 280 |  | 
C[C@@H](NC(=O)[C@H](Cc1c[nH]c2ccccc12)NC(=O)[C@H](COCc1ccccc1)NC(=O)[C@H](Cc1ccc(O)cc1)NC(=O)[C@H](Cc1c[nH]cn1)NC(=O)OCc1ccccc1)C(N)=O (single isomer, unassigned) | 35 | 510 | 102 | 35 | 
C[C@H](NC(=O)[C@@H](Cc1c[nH]c2ccccc12)NC(=O)[C@@H](COCc1ccccc1)NC(=O)[C@@H](Cc1ccc(OCc2ccccc2)cc1)NC(=O)C(Cc1c[nH]cn1)NC(=O)OCc1ccccc1)C(N)=O (stereo partly specified) |  |  |  | 82 | 
C[C@H](NC(=O)[C@@H](Cc1c[nH]c2ccccc12)NC(=O)[C@@H](COP(=O)(O)O)NC(=O)[C@@H](Cc1ccc(OCc2ccccc2)cc1)NC(=O)[C@@H](Cc1cnc[nH]1)NC(=O)OCc1ccccc1)C(N)=O | 240 | 660 | 360 |  | 
C[C@H](NC(=O)[C@@H](Cc1c[nH]c2ccccc12)NC(=O)[C@H](COCc1ccccc1)NC(=O)[C@@H](Cc1ccc(OCc2ccccc2)cc1)NC(=O)[C@@H](Cc1cnc[nH]1)NC(=O)OCc1ccccc1)C(N)=O |  |  |  | 13000 | 
CC(=O)N[C@H](Cc1cnc[nH]1)C(=O)N[C@H](Cc1ccc(OCc2ccccc2)cc1)C(=O)N[C@H](COCc1ccccc1)C(=O)N[C@H](Cc1c[nH]c2ccccc12)C(=O)N[C@@H](C)C(N)=O |  |  |  | 10000 | 
C[C@H](NC(=O)[C@@H](Cc1c[nH]c2ccccc12)NC(=O)[C@@H](COCc1ccccc1)NC(=O)[C@@H](Cc1ccc(OCc2ccccc2)cc1)NC(=O)C(CS)NC(=O)OCc1ccccc1)C(N)=O (stereo partly specified) |  |  |  | 170 | 
C[C@H](NC(=O)[C@@H](Cc1c[nH]c2ccccc12)NC(=O)[C@@H](COCc1ccccc1)NC(=O)[C@@H](Cc1ccc(OCc2ccccc2)cc1)NC(=O)[C@@H](Cc1c[nH]cn1)NC(=O)OC1CCCCC1)C(N)=O |  |  |  | 3800 | 
C[C@H](NC(=O)[C@@H](Cc1c[nH]c2ccccc12)NC(=O)[C@@H](CSCc1ccccc1)NC(=O)[C@@H](Cc1ccc(OCc2ccccc2)cc1)NC(=O)[C@@H](Cc1cnc[nH]1)NC(=O)OCc1ccccc1)C(N)=O |  |  |  | 15 | 
C[C@H](NC(=O)[C@@H](Cc1c[nH]c2ccccc12)NC(=O)[C@@H](COCc1ccccc1)NC(=O)[C@@H](Cc1ccc(OCc2ccccc2)cc1)NC(=O)C(N)CCCNC(=O)OCc1ccccc1)C(N)=O (stereo partly specified) |  |  |  | 4700 | 
C[C@H](NC(=O)[C@@H](Cc1c[nH]c2ccccc12)NC(=O)[C@H](NC(=O)[C@@H](Cc1ccc(OCc2ccccc2)cc1)NC(=O)[C@@H](Cc1cnc[nH]1)NC(=O)OCc1ccccc1)[C@@H](C)OCc1ccccc1)C(N)=O |  |  |  | 15 | 
C[C@H](NC(=O)C(Cc1ccccc1)NC(=O)[C@@H](COCc1ccccc1)NC(=O)[C@@H](Cc1ccc(OCc2ccccc2)cc1)NC(=O)[C@@H](Cc1cnc[nH]1)NC(=O)OCc1ccccc1)C(N)=O (stereo partly specified) |  |  |  | 2500 | 
